Tests used:
[1] = target: T1, Adrenergic receptor alpha-2 (Rattus norvegicus, UniProt P22086+P19328+P22909); assay: Alpha-2 adrenergic receptor antagonist activity in a rat vas deferens assay. Values ranges from 8.42-9.51; assay type: functional
T1 sequence (P22086 whole entry): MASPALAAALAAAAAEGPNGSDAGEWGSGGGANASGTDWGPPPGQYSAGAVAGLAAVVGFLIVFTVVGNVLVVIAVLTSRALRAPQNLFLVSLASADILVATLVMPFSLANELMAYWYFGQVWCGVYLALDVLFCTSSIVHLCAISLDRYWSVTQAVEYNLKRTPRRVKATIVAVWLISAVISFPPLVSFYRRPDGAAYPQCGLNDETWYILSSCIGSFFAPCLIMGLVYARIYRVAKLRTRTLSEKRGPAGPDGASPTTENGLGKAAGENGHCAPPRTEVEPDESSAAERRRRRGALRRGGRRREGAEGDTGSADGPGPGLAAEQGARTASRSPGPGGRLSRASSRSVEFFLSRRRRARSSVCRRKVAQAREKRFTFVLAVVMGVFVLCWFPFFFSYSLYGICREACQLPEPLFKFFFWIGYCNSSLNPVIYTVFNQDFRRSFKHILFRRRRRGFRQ
T1 sequence (P19328 whole entry): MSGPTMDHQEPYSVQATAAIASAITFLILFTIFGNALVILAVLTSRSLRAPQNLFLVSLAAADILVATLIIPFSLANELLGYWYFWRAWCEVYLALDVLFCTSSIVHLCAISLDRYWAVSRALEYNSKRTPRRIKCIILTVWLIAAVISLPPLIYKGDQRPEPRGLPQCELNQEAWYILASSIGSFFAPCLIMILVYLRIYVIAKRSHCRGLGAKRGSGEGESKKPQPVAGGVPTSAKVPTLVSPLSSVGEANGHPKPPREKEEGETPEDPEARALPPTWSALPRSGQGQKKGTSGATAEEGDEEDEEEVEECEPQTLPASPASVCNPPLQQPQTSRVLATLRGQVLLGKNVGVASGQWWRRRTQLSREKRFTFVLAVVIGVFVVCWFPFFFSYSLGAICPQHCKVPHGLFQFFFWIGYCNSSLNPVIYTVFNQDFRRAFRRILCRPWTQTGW
T1 sequence (P22909 whole entry): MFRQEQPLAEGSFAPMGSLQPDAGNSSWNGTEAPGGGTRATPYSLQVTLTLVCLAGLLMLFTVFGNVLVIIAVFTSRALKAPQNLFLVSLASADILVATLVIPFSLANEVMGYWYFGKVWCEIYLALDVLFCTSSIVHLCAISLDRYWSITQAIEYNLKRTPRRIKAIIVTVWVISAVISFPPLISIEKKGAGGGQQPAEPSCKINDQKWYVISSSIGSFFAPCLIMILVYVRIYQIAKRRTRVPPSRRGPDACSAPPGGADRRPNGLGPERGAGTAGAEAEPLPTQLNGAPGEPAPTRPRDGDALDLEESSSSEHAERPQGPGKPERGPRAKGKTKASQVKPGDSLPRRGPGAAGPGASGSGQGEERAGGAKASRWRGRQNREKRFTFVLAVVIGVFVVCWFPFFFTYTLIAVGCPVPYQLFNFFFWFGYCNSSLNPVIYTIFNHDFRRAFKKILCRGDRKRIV
Method in brief: (§1)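 pA2 at presynaptic α2-adrenoreceptors in field-stimulated rat vas deferens. Tissue was held in Krebs solution (NaCl 118 mM, KCl 4.7 mM, CaCl2 2.5 mM, KH2PO4 1.2 mM, MgSO4 0.6 mM, NaHCO3 25 mM, dextrose 11.1 mM) gassed with 95% O2/5% CO2 at 30 °C. Stimulation was 3-ms pulses, 40 V, 0.1 Hz, with contractions recorded isometrically. Twitches were inhibited by clonidine (110 nM).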

[2] = target: T2, Adrenergic receptor alpha-1 (Rattus norvegicus, UniProt P15823+P23944+P43140); assay: Alpha-1 adrenergic receptor antagonist activity in a rat anococcygeus. Values ranges from 6.50-6.62; assay type: functional
T2 sequence (P15823 whole entry): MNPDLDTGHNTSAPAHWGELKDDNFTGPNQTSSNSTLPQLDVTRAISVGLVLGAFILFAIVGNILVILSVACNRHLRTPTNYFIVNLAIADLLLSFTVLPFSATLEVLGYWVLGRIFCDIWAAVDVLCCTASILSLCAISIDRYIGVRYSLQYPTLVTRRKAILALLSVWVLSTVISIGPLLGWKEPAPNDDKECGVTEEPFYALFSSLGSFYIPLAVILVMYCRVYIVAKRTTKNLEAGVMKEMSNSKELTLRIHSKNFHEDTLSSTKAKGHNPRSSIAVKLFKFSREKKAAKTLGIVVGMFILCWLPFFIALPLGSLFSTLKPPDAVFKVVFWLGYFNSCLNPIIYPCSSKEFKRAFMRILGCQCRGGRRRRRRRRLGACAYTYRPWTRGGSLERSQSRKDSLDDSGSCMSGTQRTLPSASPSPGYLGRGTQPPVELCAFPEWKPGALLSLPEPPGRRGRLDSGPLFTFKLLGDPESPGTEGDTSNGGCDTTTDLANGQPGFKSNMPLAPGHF
T2 sequence (P23944 whole entry): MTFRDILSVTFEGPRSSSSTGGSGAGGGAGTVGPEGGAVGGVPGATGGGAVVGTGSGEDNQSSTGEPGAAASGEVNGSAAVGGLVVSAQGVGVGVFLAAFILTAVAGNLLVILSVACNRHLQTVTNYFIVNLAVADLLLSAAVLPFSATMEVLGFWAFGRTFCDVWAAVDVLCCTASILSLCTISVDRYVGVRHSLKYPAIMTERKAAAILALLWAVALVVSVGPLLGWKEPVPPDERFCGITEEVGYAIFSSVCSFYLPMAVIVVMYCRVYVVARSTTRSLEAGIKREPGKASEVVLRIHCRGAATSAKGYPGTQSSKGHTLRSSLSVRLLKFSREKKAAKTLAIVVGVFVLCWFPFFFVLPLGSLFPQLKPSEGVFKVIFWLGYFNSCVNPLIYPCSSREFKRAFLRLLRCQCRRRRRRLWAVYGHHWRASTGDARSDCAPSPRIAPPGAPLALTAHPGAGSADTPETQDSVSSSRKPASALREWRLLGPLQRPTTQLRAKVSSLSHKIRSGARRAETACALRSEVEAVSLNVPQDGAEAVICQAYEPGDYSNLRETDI
T2 sequence (P43140 whole entry): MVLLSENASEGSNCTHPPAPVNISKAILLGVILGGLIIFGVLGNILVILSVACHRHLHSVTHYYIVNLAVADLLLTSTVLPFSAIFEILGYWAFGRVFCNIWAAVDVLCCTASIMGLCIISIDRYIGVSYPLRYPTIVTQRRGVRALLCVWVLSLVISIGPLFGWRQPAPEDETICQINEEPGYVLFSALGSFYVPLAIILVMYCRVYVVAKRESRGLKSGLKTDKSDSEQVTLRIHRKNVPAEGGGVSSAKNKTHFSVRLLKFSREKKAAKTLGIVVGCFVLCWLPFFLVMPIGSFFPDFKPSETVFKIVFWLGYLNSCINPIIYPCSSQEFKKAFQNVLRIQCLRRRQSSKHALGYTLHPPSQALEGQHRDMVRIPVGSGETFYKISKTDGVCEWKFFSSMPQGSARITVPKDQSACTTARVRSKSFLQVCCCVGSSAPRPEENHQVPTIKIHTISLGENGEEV

[3] = target: T3, Adrenergic receptor alpha-1 (Rattus norvegicus) (UniProt P15823+P23944+P43140); assay: post-synaptic antagonist activity towards alpha-1 adrenergic receptor was determined. Concentration giving a dose response to phenylephrine (idazoxan=1) was reported.; assay type: functional
Method in brief: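 Rat anococcygeus, postsynaptic α1 antagonism. At least five phenylephrine concentration–response curves were run alone, then at least four with the antagonist present.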

[4] = target: T4, Adrenergic receptor alpha-2 (Rattus norvegicus) (UniProt P22086+P19328+P22909); assay: Alpha-2 adrenergic receptor antagonist activity compared to idazoxan; assay type: functional
Method in brief: (§2)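 Vas deferens from rat or mouse; the mouse tissue was in Mg-free Krebs at 30 °C under 0.5 g tension, stimulated at 0.1 Hz, 3 ms, 100–140 V, giving a twitch of about 100 mg. […] Standard curves were run before and after the test curve.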

[5] = target: T3, Adrenergic receptor alpha-1 (Rattus norvegicus); assay: Alpha-1 adrenergic receptor binding activity relative to idazoxan.; assay type: protein assay
[6] = target: Adrenergic receptor alpha (Rattus norvegicus) (UniProt P15823+P23944+P43140+P22086+P19328+P22909); assay: Selectivity as ratio […] against alpha-2 receptor to that of alpha-1 receptor.; assay type: protein assay
[7] = target: T4, Adrenergic receptor alpha-2 (Rattus norvegicus); assay: Presynaptic antagonist activity towards alpha-2 adrenergic receptor.; assay type: functional; method in brief: as §2
[8] = target: T2, Adrenergic receptor alpha-1; assay: Alpha-1 adrenergic receptor antagonist activity in a rat anococcygeus. Values ranges from 6.35-6.44; assay type: functional
[9] = target: T1, Adrenergic receptor alpha-2; assay: Alpha-2 adrenergic receptor antagonist activity in a rat vas deferens assay. Values ranges from 8.54-8.87; assay type: functional, tissue-based
[10] = target: T1, Adrenergic receptor alpha-2; assay: Alpha-2 adrenergic receptor activity in a rat vas deferens assay. Values ranges from 8.85-9.01; assay type: tissue-based; method in brief: as §1
[11] = target: T2, Adrenergic receptor alpha-1; assay: Alpha-1 adrenergic receptor antagonist activity in a rat anococcygeus. Values ranges from 6.53-7.08; assay type: functional
[12] = target: T1, Adrenergic receptor alpha-2; assay: Alpha-2 adrenergic receptor antagonist activity in a rat vas deferens assay. Values ranges from 7.77-8.21; assay type: functional, tissue-based
[13] = target: T3, Adrenergic receptor alpha-1 (Rattus norvegicus); assay: Alpha-1 adrenergic receptor antagonist activity relative to idazoxan.; assay type: functional
Method in brief: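 The agonist was phenylephrine, tested on isolated rat anococcygeus under 0.5 g initial tension. At least five phenylephrine dose-response curves were run alone, then at least four in the presence of the analogue.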

[14] = target: T2, Adrenergic receptor alpha-1; assay: Alpha-1 adrenergic receptor activity in a rat anococcygeus. Values ranges from 5.49-6.90
[15] = target: T2, Adrenergic receptor alpha-1; assay: Alpha-1 adrenergic receptor antagonist activity in a rat anococcygeus. Values ranges from 6.29-6.54; assay type: functional
[16] = target: T1, Adrenergic receptor alpha-2; assay: Alpha-2 adrenergic receptor antagonist activity in a rat vas deferens assay. Values ranges from 8.37-9.10; assay type: functional; method in brief: as §1
[17] = target: T1, Adrenergic receptor alpha-2; assay: Alpha-2 adrenergic receptor activity in a rat vas deferens assay. Values ranges from 8.25-9.35; assay type: tissue-based; method in brief: as §1
[18] = target: T2, Adrenergic receptor alpha-1; assay: Alpha-1 adrenergic receptor activity in a rat anococcygeus. Values ranges from 6.17-6.38

| pA2 [1] | pA2 [2] | Postsynaptic antagonist [3] | Relative potency [4] | Relative potency [5] | Ratio [6] | potency relative to idazoxan [7] | pA2 [10] | pA2 [11] | pA2 [15] | pA2 [16] | pA2 [17] | pA2 [18] | Compound | pA2 [8] | pA2 [9] | pA2 [12] | Relative potency [13] | pA2 [14] |
| --- | --- | --- | --- | --- | --- | --- | --- | --- | --- | --- | --- | --- | --- | --- | --- | --- | --- | --- |
| 8.81 | 6.55 | 6 | 2 | 1.7 | 0.3 | 2 |  |  |  |  |  |  | C=CCOC1(C2=NCCN2)COc2ccccc2O1 (configuration not stated) |  |  |  |  |  |
|  |  | 7 | 2.6 | 2.6 | 0.8 | 5.9 | 8.92 | 6.74 |  |  |  |  | CCOC1(C2=NCCN2)COc2ccccc2O1.Cl (configuration not stated) |  |  |  |  |  |
|  |  | 1 | 1.4 | 0.9 | 1.5 | 1.5 |  |  |  |  | 8.64 | 6.26 | CCCOC1(C2=NCCN2)COc2ccccc2O1 (configuration not stated) |  |  |  |  |  |

More lines, now with the values behind:

| Compound | pA2 [1] | pA2 [2] | Postsynaptic antagonist [3] | Relative potency [4] | Relative potency [5] | Ratio [6] | potency relative to idazoxan [7] | pA2 [10] | pA2 [11] | pA2 [15] | pA2 [16] | pA2 [17] | pA2 [18] | pA2 [8] | pA2 [9] | pA2 [12] | Relative potency [13] | pA2 [14] |
| --- | --- | --- | --- | --- | --- | --- | --- | --- | --- | --- | --- | --- | --- | --- | --- | --- | --- | --- |
| CCC1(C2=NCCN2)COc2ccccc2O1 (configuration not stated) |  |  | 2.25 | 1.6 | 1.2 | 1.3 | 3 |  |  |  |  |  |  | 6.44 | 8.87 |  |  |  |
| C1=C(C2(C3=NCCN3)COc3ccccc3O2)CC1.Cl (configuration not stated) |  |  | 0.13 | 0.3 |  | 2.3 | 0.3 |  |  |  |  |  |  |  |  | 8.21 | 0.3 | 6.9 |
| c1ccc(COC2(C3=NCCN3)COc3ccccc3O2)cc1 (configuration not stated) |  |  | 3 | 1.5 | 1.2 | 0.7 | 2 |  |  | 6.39 | 8.68 |  |  |  |  |  |  |  |

From ChEMBL document CHEMBL1123096, “Alpha-adrenoreceptor reagents. 3. Synthesis of some 2-substituted 1,4-benzodioxans as selective presynaptic alpha 2-adrenoreceptor antagonists” (J Med Chem, 1985)
